From ChEMBL document CHEMBL2163237, “Molecular determinants of selectivity and efficacy at the dopamine D3 receptor” (J Med Chem, 2012)

Tests used:
D(2) dopamine receptor = D(2) dopamine receptor (Homo sapiens, UniProt P14416); test: Displacement of [125I]IABN from human D2L receptor expressed in HEK293 cells after 60 mins by gamma counting analysis; type: cell-based
How it was run: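 Competitor spanned 5 orders of magnitude. Filtration with cold wash, then gamma counting. Single-site IC50 converted to Ki by Cheng-Prusoff. Mean of ≥3 independent experiments.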

D(3) dopamine receptor [1] = biological target: T1, D(3) dopamine receptor (Homo sapiens, UniProt P35462); test: Displacement of [125I]IABN from human D3 receptor expressed in HEK293 cells after 60 mins by gamma counting analysis; type: cell-based
How it was run: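 Competitor spanned 5 orders of magnitude. Nonspecific binding defined with 15 µM (+)-butaclamol. Filtration with cold wash, then gamma counting. Single-site IC50 converted to Ki by Cheng-Prusoff. Mean of ≥3 independent experiments.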

Homo sapiens = species on record: Homo sapiens; test: Selectivity ratio of Ki for human D2L receptor to Ki for human D3 receptor
D(3) dopamine receptor [2] = biological target: T1, D(3) dopamine receptor; test: Partial agonist activity at human D3 receptor expressed in HEK293T cells coexpressing GalphaoA-91-Rluc8 and mVenus-Gbeta1gamma2 after 2 mins by bioluminescence resonance energy transfer assay relative to dopamine; type: functional, cell-based; conditions: HEK-293T
How it was run: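 Human D3R transiently co-transfected (PEI) into HEK-293T cells with GαoA-RLuc8 and split-mVenus Gβ1/Gγ2; assayed ~48 h post-transfection. Cells in PBS/0.1% glucose at room temperature (40 µg protein/well), coelenterazine h 5 µM for 8 min, ligand for 2 min; BRET1 ratio 510–540/485 nm.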

T1 sequence (P35462 whole entry): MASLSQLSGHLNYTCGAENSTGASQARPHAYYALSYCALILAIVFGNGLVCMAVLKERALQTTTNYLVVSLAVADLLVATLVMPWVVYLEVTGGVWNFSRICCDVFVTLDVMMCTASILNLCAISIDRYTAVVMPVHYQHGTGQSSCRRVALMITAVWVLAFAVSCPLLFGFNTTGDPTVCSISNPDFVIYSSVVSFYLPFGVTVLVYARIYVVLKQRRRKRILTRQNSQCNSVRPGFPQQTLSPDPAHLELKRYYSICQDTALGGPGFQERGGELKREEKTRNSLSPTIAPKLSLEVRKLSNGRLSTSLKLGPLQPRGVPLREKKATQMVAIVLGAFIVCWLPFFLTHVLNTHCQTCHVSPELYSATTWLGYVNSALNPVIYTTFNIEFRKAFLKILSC
Chain of D(2) dopamine receptor (P14416 whole entry): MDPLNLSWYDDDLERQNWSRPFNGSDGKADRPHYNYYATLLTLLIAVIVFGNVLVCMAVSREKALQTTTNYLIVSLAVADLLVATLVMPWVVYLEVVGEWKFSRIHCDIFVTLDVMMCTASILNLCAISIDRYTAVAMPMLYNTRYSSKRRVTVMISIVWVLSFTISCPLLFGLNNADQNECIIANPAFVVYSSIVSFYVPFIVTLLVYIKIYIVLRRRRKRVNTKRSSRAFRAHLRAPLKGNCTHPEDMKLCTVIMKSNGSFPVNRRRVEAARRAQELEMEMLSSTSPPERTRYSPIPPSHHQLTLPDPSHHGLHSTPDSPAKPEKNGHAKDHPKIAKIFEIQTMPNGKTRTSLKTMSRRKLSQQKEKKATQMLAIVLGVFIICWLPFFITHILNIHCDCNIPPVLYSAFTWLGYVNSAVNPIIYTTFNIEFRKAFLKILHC

SMILES: CN1CCN(c2cccc(Cl)c2Cl)CC1
- Ki (D(2) dopamine receptor): 45.9 nM
- Ki (D(3) dopamine receptor [1]): 54.6 nM
- Ratio Ki (Homo sapiens): 0.84

SMILES: CCCCN1CCN(c2ccccc2OC)CC1
- Ki (D(2) dopamine receptor): 20.6 nM
- Ki (D(3) dopamine receptor [1]): 23.9 nM
- Ratio Ki (Homo sapiens): 0.86

SMILES: CCCN1CCN(c2cccc(Cl)c2Cl)CC1
- Ki (D(2) dopamine receptor): 5.2 nM
- Ki (D(3) dopamine receptor [1]): 6.3 nM
- Ratio Ki (Homo sapiens): 0.82

SMILES: Clc1cccc(N2CCNCC2)c1Cl
- Ki (D(2) dopamine receptor): 137 nM
- Ki (D(3) dopamine receptor [1]): 197 nM
- Ratio Ki (Homo sapiens): 0.69

SMILES: CCC(=O)NCCCCN1CCN(c2cccc(Cl)c2Cl)CC1
- Ki (D(2) dopamine receptor): 15.6 nM
- Ki (D(3) dopamine receptor [1]): 4.8 nM
- Ratio Ki (Homo sapiens): 3.25

SMILES: COc1ccccc1N1CCN(C)CC1
- Ki (D(2) dopamine receptor): 265 nM
- Ki (D(3) dopamine receptor [1]): 590 nM
- Ratio Ki (Homo sapiens): 0.45

SMILES: O=C(NCC[C@@H](O)CN1CCN(c2cccc(Cl)c2Cl)CC1)c1cc2ccccc2[nH]1
- Emax (D(3) dopamine receptor [2]): 20.6%

SMILES: COc1ccccc1N1CCN(CCCCNC(=O)c2cc3ccccc3[nH]2)CC1
- Emax (D(3) dopamine receptor [2]): 8.38%

SMILES: COc1ccccc1N1CCNCC1
- Ki (D(2) dopamine receptor): 680 nM
- Ki (D(3) dopamine receptor [1]): 2260 nM
- Ratio Ki (Homo sapiens): 0.3

SMILES: OCCN1CCN(c2cccc(Cl)c2Cl)CC1
- Ki (D(2) dopamine receptor): 63.7 nM
- Ki (D(3) dopamine receptor [1]): 36.3 nM
- Ratio Ki (Homo sapiens): 1.75

SMILES: CCCCN1CCN(c2cccc(Cl)c2Cl)CC1
- Ki (D(2) dopamine receptor): 3.4 nM
- Ki (D(3) dopamine receptor [1]): 1.9 nM
- Ratio Ki (Homo sapiens): 1.79

SMILES: O=C(NCCCCN1CCN(c2cccc(Cl)c2Cl)CC1)c1cc2ccccc2[nH]1
- Ki (D(3) dopamine receptor [1]): 1.4 nM
- Emax (D(3) dopamine receptor [2]): 16%

SMILES: CCC(=O)NCCCCN1CCN(c2ccccc2OC)CC1
- Ki (D(2) dopamine receptor): 84 nM
- Ki (D(3) dopamine receptor [1]): 38.6 nM
- Ratio Ki (Homo sapiens): 2.18

SMILES: CCCCNC(=O)c1cc2ccccc2[nH]1
- Ki (D(3) dopamine receptor [1]): 21500 nM
